# Measured values published in publication PMC10671706 (Journal of medicinal chemistry, 2022).
# Bridge positions count the residues as written; N and C are the ends. Square brackets hold non-standard residues; d marks the D form. Ends that are not written are not given here. Peptide text beside a SMILES is read from it.
# How the values were obtained:
# [1] = target: human PD-1/PD-L1 interaction (Homo sapiens, UniProt Q9NZQ7); assay: Protein-based PD-1/PD-L1 blocking assay; format: binding; details: human PD-L1/PD-1 protein interaction
# CT26 tumor = assay: Anti-tumor activity and survival study in CT26 syngeneic Balb/c mouse model; format: in vivo
# Outline: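 CT26 cells (~1×10^6) implanted s.c. in the right flank of male and female Balb/c mice. At 200-250 mm3, mice were split into five groups of 4 female + 4 male. Test compound or anti-mouse PD-L1 antibody 0.5 mg/kg i.p. daily, day 10–18; saline i.p. control. Caliper volume = 1/2 × length × width2. RTV = day 18/day 10 volume; TGI on day 18; survival curves.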
# trypsin = details: cited from earlier work
# PD-1/PD-L1 complex = details: cited from earlier work
# Chain of human PD-1/PD-L1 interaction (Q9NZQ7 19-238 limits assumed): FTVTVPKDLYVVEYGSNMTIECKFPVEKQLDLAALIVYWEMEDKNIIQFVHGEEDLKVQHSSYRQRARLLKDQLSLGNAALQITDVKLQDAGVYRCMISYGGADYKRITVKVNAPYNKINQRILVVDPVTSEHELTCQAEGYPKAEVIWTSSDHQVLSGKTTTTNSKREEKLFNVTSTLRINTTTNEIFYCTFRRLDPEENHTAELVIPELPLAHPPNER
compound,measurement,setting,value
d(CNLNWTYYSRHC) ([dC][dN][dL][dN][dW][dT][dY][dY][dS][dR][dH][dC]; cysteine pairing not given here; also: retro-inverso) [retro-inverso sequence of the C7 peptide],blocking efficiency / blocking activity (in words),[1]; screening at 5 μM normalized against CLP-2,loss of the blocking efficiency
CC(=O)N[C@H]1CSSC[C@@H](C(=O)N[C@@H](Cc2c[nH]c3ccccc23)C(=O)N[C@@H](CC(N)=O)C(=O)N[C@@H](CC(C)C)C(=O)N[C@@H](CC(N)=O)C(=O)N[C@H](C(N)=O)[C@@H](C)O)NC(=O)[C@H](Cc2ccc(O)cc2)NC(=O)[C@H](Cc2ccc(O)cc2)NC(=O)[C@H](CO)NC(=O)[C@H](CCCNC(=N)N)NC(=O)[C@H](Cc2c[nH]cn2)NC1=O [C12] (Ac-CHRSYYCWNLNT-NH2; disulfide 1-7; N-terminus and C-terminus assumed),increase in the blocking efficiency (normalized against the parent peptide CLP-2),[1]; peptide at 5 μM,~2 fold
same,survival of the mice compared with the saline group,CT26 tumor; 0.5 mg/kg intraperitoneally daily,significant improvement in survival
same,anti-tumor activity (tumor growth) compared with the saline group,"CT26 tumor; 0.5 mg/kg intraperitoneally daily from day 10 to day 18, CT26 Balb/c mice",significant anti-tumor activity
IDR-1018,time to degradation in trypsin,trypsin,less than 30 min
C[C@@H](O)[C@H](NC(=O)N[C@@H](CC(N)=O)c1nc([C@@H](N)CO)no1)C(=O)O [CA-170],blocking of the formation of the PD-1/PD-L1 complex,PD-1/PD-L1 complex,could not block the formation of the PD-1/PD-L1 complex
